# bCat nuc transl – beta-catenin nuclear translocation modulation. HeLa beta-catenin nuclear translocation, immunofluorescence imaging. nuclear translocation activity, % at 5 µM. actives 0.3% (n = 190,000);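 active means nuclear translocation activity above 50% at 5 µM, with a well cell count of 50 or more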;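 further: per-cell ratio of nuclear to cytoplasmic median beta-catenin stain intensity; plate controls were DMSO negative control for no effect and GSK-3 inhibitor IX positive control for full effect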
#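 Test system: human HeLa cells, endogenous beta-catenin. Times: 24 h compound exposure, 37°C. Measured by: beta-catenin immunofluorescence imaging with DAPI.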
# MT stabilizer – stabilizes microtubules in HeLa cells; HeLa tubulin immunostaining HCS, 24 h; share of cells brighter than vehicle mean+2SD; % tubulin-high responders, % at 10 µM; actives 0.83% (n = 200,000);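 active means plate Z-score above 3 for both tubulin-high and condensed-nucleus cell shares, with cell loss under 80%, at 10 µM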;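 further: anti alpha tubulin signal scored within the nucleus-defined area of each cell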
# KLF5 inhibitor – suppresses KLF5 promoter-driven expression. AID 1700. inhibition, % at 5 µM. actives 0.23% (n = 290,000). DLD-1 KLF5 promoter-luciferase reporter, luminescence;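 active means inhibition above a per-plate limit of that plate's mean compound inhibition plus 3 SD, cut at about 60% in these data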;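 further: 0% = DMSO wells and 100% = LY294002 at 200 µM; higher means less KLF5 promoter-driven luciferase light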
# BaF3 parental – reduces parental Ba/F3 cell viability, JAK2V617F counter-screen; inhibition, % at 5.6 µM; CellTiter-Glo ATP luminescence; actives 1.1% (n = 220,000);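 active means inhibition above a per-campaign cutoff, the mean inhibition of all tested compounds plus 3 SD, cut at about 27% in these data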;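 further: 0% = DMSO wells and 100% = JAK Inhibitor I control wells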
# IEC-6 cytotox – counter-screen for KLF5 inhibitors: cytotoxicity in IEC-6 cells | actives 0.78% (n = 290,000) | IEC-6 cytotoxicity, luminescence viability | inhibition, % at 5 µM;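 further: 0% = plate median of test compound wells and 100% = cytotoxic reference compound wells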
# Ba/F3 V617F tox – lowers viability of Ba/F3 cells expressing EpoR and JAK2V617F | ATP luminescence | inhibition, % at 5.6 µM | actives 1.1% (n = 220,000);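 active means inhibition above the campaign mean plus 3 SD over all tested compounds, cut at about 24% in these data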;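 further: cytokine-independent growth of Ba/F3 cells driven by EpoR plus mutant JAK2; 0% = DMSO-treated cells and 100% = JAK inhibitor I control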
# IEC-6 tox confirm – IEC-6 cytotoxicity, confirmation assay. inhibition, % at 5 µM. actives 63% (n = 1,900). shares compounds with IEC-6 cytotox. IEC-6 rat intestinal epithelial viability, luminescence;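 further: 0% = vehicle and 100% = reference cytotoxic drug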
# * = called active by the depositor; nt = no result shown. Most compounds without a hit are left out; they make up all but 2.1% or so of the library. Unless noted, no stated cut-off is given here; in the data, active means inhibition above about 22%; inactive means the rest.
SMILES,bCat nuc transl,MT stabilizer,KLF5 inhibitor,BaF3 parental,IEC-6 cytotox,Ba/F3 V617F tox,IEC-6 tox confirm
COc1ccc(NC(=O)CCNS(=O)(=O)c2ccc(C)c(C)c2)cc1OC,nt,nt,-18,nt,4,nt,nt
N#CCN1CCN(CCC(=O)Nc2ccc(OCc3ccccc3)cc2)CC1,3,2,-12,14,3,2,nt
COc1ccc(CNC(=O)C(CCSC)NC(=O)c2ccco2)cc1 (configuration not stated),-6,2,1,1,4,-1,nt
COc1ccccc1CNS(=O)(=O)c1ccc(-c2cnc(C3CC3)o2)cc1,nt,nt,55,nt,69*,nt,54*
COCCCNC(=O)Cc1c(C)c2c(cc(C)c3c(C(C)(C)C)coc32)oc1=O,nt,nt,61,nt,84*,nt,59*
C/C(=N\NC(=O)c1cc(C)nc2ccccc12)c1ccc([N+](=O)[O-])cc1,-2,4,-29,7,0,0,nt
C=CCNc1ncnc2c1ncn2C1OC(CO)C(O)C1O (configuration not stated),4,3,17,0,74*,-1,49*
O=C(CSc1ncn[nH]1)Nc1cc(S(=O)(=O)N2CCCC2)ccc1Cl,-4,8,-5,4,4,-4,nt
COc1ccc(S(=O)(=O)N2CC(O)C[C@H]2C(=O)OCC(=O)N2CCCCCC2)cc1 (some centres not stated),2,2,0,5,1,8,nt
O=C(O)c1ccc(NC2=C/C(=N/S(=O)(=O)c3ccccc3)c3ccccc3C2=O)cc1,-2,2,4,5,25*,-1,-10
S=C(NCCN1CCOCC1)N/N=C/c1cccs1,nt,nt,-45,nt,30*,nt,-15
COc1cccc(NC(=O)C2CCC(CNC(=O)[C@@H]3Cc4ccccc4CN3)CC2)c1 (some centres not stated),nt,nt,-21,nt,-3,nt,nt
Cc1ccc(NC(=O)NC2CCCc3ccccc32)cc1 (configuration not stated),nt,nt,-14,nt,0,nt,nt
CCS(=O)(=O)c1ncc(Cl)c(C(=O)Nc2ccc(S(=O)(=O)N3CCCC(C)C3)cc2)n1 (configuration not stated),nt,nt,55,nt,101*,nt,4
O=[N+]([O-])c1cc(Br)c(Nc2ccccc2)c([N+](=O)[O-])c1,nt,nt,37,nt,22*,nt,0
S=C(NCCc1ccccc1)Nc1c(Cl)cccc1Cl,0,nt,-35,-3,-1,-2,nt
O=C(Nc1ccc(-c2nc3ncccc3o2)cc1)c1ccc([N+](=O)[O-])o1,nt,nt,14,nt,80*,nt,8
COc1ccc(CCN(C)C(=O)CSc2nnnn2C)cc1OC,-3,2,-13,4,0,-2,nt
CCCNC(=O)Nc1ccccc1SC,-4,5,-17,0,7,-1,nt
N/C(=N\OC(=O)c1ccccc1Cl)c1ccccn1,nt,2,-23,15,11,11,nt
COc1ccccc1NC(=O)c1nc(S(=O)(=O)Cc2ccccc2)ncc1Cl,nt,nt,59,nt,100*,nt,16
CN1CCN(c2ccc(NC(=O)c3ccc([N+](=O)[O-])o3)cc2Cl)CC1,nt,nt,-14,nt,90*,nt,29*
COc1cc(C(=O)Nc2ccc3c(c2)ncn3C)cc(OC)c1OC,nt,nt,50,nt,55*,nt,34*
O=C(Nc1cc(Cl)ccc1-n1cncn1)c1cc(S(=O)(=O)N2CCOCC2)ccc1F,nt,nt,-8,nt,26*,nt,4
COCc1cccc(C(=O)NC(c2ccccc2)c2ccccc2)c1,nt,nt,-8,nt,-1,nt,nt
SMILES,bCat nuc transl,MT stabilizer,KLF5 inhibitor,BaF3 parental,IEC-6 cytotox,Ba/F3 V617F tox,IEC-6 tox confirm
Cc1cc(C(F)(F)F)n(-c2nc(C(=O)NN)cs2)n1,-2,6,3,4,2,2,nt
CCCCN(c1nc2ccccc2nc1Cl)S(=O)(=O)c1ccc(C)cc1,nt,nt,6,nt,-4,nt,nt
O=C(OC1CCCCC1)c1ccc(NC(=O)c2ccco2)cc1,0,2,-87,4,32*,-1,23*
CCCCOc1ccccc1C(=O)NNC(=S)NC(=O)c1ccccc1[N+](=O)[O-],nt,nt,15,nt,25*,nt,7
CCCc1cc(=O)n2[nH]cc(-c3ccc(Cl)cc3)c2n1,nt,nt,-23,nt,23*,nt,6
O=C(CSc1nc2ccccc2n1-c1ccccc1)Nc1ncc(Cl)cc1Cl,5,7,27,1,64*,2,39*
